Assay results from ChEMBL document CHEMBL1932985, “Identification of biaryl sulfone derivatives as antagonists of the histamine H₃ receptor: discovery of (R)-1-(2-(4'-(3-methoxypropylsulfonyl)biphenyl-4-yl)ethyl)-2-methylpyrrolidine (APD916)” (Bioorg Med Chem Lett, 2012).

Tests used:
Canis lupus familiaris [1] = assay: Cardiotoxicity in dog assessed as increase in mean arterial blood pressure at 10 to 30 mg/kg, po; details: in vivo
Cytochrome P450 2C9 = Cytochrome P450 2C9 (Homo sapiens, UniProt P11712); assay: Inhibition of CYP2C9; assay type: ADME
Chain of Cytochrome P450 2C9 (P11712 whole entry, canonical isoform): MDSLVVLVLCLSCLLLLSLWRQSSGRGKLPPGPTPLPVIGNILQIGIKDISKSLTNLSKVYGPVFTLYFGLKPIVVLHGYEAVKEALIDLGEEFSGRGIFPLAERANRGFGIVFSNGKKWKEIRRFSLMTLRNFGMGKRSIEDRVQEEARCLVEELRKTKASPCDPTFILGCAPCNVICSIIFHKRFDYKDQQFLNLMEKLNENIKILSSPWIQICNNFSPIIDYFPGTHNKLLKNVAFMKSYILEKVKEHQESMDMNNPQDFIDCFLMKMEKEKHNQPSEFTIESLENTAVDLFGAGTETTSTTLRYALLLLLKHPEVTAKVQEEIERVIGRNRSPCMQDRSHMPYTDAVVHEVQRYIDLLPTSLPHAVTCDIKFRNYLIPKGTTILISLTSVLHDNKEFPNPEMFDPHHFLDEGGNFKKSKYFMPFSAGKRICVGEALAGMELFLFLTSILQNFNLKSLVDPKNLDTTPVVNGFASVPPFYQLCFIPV
In short: (§1)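 Inhibition tested against five major CYP isoforms; IC50 determined.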

Histamine H3 receptor [2] = biological target: T1, Histamine H3 receptor (Homo sapiens, UniProt Q9Y5N1); assay: Inverse agonist activity at human cloned histamine H3 receptor by [35S]GTPgammaS binding assay; assay type: functional
T1 sequence (Q9Y5N1 whole entry): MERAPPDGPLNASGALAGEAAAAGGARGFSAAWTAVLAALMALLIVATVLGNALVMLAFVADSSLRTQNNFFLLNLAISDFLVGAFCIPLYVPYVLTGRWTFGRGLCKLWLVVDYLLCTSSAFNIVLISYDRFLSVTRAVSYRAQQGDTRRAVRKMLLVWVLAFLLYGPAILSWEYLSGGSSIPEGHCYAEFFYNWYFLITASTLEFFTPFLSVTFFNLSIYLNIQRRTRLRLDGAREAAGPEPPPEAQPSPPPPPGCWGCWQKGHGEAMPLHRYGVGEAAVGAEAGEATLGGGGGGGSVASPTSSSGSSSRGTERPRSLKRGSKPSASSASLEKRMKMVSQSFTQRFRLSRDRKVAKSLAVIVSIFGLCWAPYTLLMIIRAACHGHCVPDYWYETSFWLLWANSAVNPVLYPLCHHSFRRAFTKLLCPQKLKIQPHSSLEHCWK

[3] = Oral bioavailability in mouse at 3 mg/kg by LC-MS/MS analysis; assay type: ADME, organism-based; details: in vivo
Rattus norvegicus [4] = assay: Inhibition of RAMH-induced dipsogenia in Sprague-Dawley rat at 0.6 mg/kg, po administered 6 hrs prior to RAMH challenge measured up to 20 mins; assay type: functional
In short: (§2)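 Rats given compound orally 0.5 h (or, for duration of action, at selected times up to 6 h) before RAMH 10 mg/kg SC; water consumed over 20 min measured. Screening doses 1 or 0.3 mg/kg PO, also 0.1 mg/kg; duration study at 0.6 mg/kg PO. MED = minimum dose fully inhibiting drinking; means ± SEM.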

[5] = Drug uptake in Sprague-Dawley rat brain at 0.3 mg/kg, po after 1 hr; assay type: ADME, organism-based; parameters: dose 0.3 mg/kg, route oral
In short: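 Whole-brain concentration measured 1 h after a 0.3 mg/kg oral dose in rat, the time coinciding with the drinking measurement; expressed […].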

[6] = Half life in monkey at 3 mg/kg, po by LC-MS/MS analysis; assay type: ADME, organism-based, Macaca mulatta; parameters: dose 3 mg/kg, route oral; details: rhesus monkey, in vivo
[7] = Tmax in dog at 3 mg/kg, po by LC-MS/MS analysis; assay type: ADME, organism-based, Canis lupus familiaris; parameters: dose 3 mg/kg, route oral; details: in vivo
Rattus norvegicus [8] = assay: Hepatic blood flow in Sprague-Dawley rat at 3 mg/kg, po by LC-MS/MS analysis; assay type: ADME, organism-based, Liver; parameters: dose 3 mg/kg, route oral; details: in vivo
Rattus norvegicus [9] = assay: Volume of distribution at steady state in Sprague-Dawley rat at 3 mg/kg, po and iv by LC-MS/MS analysis; assay type: ADME, organism-based; parameters: dose 3 mg/kg, route oral; details: in vivo
In short: (§3)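 Rats were given the compound both IV and PO in a routine PK study. Tmax came from the PO arm and Vss from the IV arm.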

[10] = Tmax in monkey at 3 mg/kg, po by LC-MS/MS analysis; assay type: ADME, organism-based, Macaca mulatta; parameters: dose 3 mg/kg, route oral; details: rhesus monkey, in vivo
Cytochrome P450 3A4 = Cytochrome P450 3A4 (Homo sapiens, UniProt P08684); assay: Inhibition of CYP3A4; assay type: ADME
Chain of Cytochrome P450 3A4 (P08684 whole entry): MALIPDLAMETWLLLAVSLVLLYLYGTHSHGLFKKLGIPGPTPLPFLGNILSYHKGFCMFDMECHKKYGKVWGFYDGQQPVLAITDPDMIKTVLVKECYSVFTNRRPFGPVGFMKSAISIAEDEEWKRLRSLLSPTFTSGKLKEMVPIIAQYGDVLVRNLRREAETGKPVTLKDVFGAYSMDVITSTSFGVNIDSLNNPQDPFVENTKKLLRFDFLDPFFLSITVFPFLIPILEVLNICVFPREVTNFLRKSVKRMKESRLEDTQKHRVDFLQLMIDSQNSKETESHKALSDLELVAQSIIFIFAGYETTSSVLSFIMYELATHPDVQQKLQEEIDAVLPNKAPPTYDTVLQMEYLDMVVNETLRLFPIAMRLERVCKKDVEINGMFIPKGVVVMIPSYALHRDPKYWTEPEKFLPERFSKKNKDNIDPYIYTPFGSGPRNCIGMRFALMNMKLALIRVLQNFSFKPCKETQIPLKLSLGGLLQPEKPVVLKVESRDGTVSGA
In short: as §1

[11] = Clearance in dog at 3 mg/kg, po by LC-MS/MS analysis; assay type: ADME, organism-based, Canis lupus familiaris; parameters: dose 3 mg/kg, route oral; details: in vivo
[12] = Half life in dog at 3 mg/kg, po by LC-MS/MS analysis; assay type: ADME, organism-based, Canis lupus familiaris; parameters: dose 3 mg/kg, route oral; details: in vivo
[13] = Clearance in Sprague-Dawley rat at 3 mg/kg, po by LC-MS/MS analysis; assay type: ADME, organism-based; parameters: dose 3 mg/kg, route oral; details: in vivo
Cytochrome P450 1A2 = biological target: T2, Cytochrome P450 1A2 (Homo sapiens, UniProt P05177); assay: Inhibition of CYP1A2; assay type: ADME
T2 sequence (P05177 whole entry): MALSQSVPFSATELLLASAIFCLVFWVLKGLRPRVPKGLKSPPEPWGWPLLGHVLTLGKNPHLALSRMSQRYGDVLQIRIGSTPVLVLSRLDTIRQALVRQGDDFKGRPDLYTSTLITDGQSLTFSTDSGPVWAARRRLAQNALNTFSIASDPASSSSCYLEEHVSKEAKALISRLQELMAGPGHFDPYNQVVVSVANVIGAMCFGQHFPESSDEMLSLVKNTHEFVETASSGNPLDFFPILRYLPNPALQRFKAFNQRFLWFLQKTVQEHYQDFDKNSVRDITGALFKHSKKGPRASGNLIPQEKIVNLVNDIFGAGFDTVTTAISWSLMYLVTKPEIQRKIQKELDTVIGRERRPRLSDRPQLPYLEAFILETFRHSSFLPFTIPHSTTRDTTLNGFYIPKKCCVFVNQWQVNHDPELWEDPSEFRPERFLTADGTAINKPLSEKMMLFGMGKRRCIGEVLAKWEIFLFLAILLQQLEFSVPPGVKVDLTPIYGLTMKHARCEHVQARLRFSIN
In short: as §1

[14] = Oral bioavailability in Sprague-Dawley rat at 3 mg/kg by LC-MS/MS analysis; assay type: ADME, organism-based; details: in vivo
In short: (§4)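 Rat PK after IV and PO dosing; plasma Cmax, Tmax, IV half-life and Vss determined; oral bioavailability from AUCpo/AUCiv. Metabolite exposure determined after a 3 mg/kg PO parent dose.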

[15] = Half life in mouse at 3 mg/kg, po by LC-MS/MS analysis; assay type: ADME, organism-based; parameters: dose 3 mg/kg, route oral; details: in vivo
Canis lupus familiaris [16] = assay: Cardiotoxicity in dog assessed as increase in mean arterial blood pressure at 10 to 30 mg/kg, po after 60 mins; details: in vivo, 1 h
Mus musculus [17] = assay: Hepatic blood flow in mouse at 3 mg/kg, po by LC-MS/MS analysis; assay type: ADME, organism-based, Liver; parameters: dose 3 mg/kg, route oral; details: in vivo
[18] = Half life in Sprague-Dawley rat at 3 mg/kg, iv by LC-MS/MS analysis; assay type: ADME, organism-based; parameters: dose 3 mg/kg, route intravenous; details: in vivo
In short: as §4

[19] = Tmax in Sprague-Dawley rat at 3 mg/kg, po and iv by LC-MS/MS analysis; assay type: ADME, organism-based; parameters: dose 3 mg/kg, route oral; details: in vivo
In short: as §3

Histamine H3 receptor [20] = biological target: Histamine H3 receptor (Rattus norvegicus, UniProt Q9QYN8); assay: Displacement of N-[3H]-methylhistamine from histamine H3 receptor in rat cortex membranes; assay type: cell membranes, Membrane
Chain of Histamine H3 receptor (Rattus norvegicus, UniProt Q9QYN8) (Q9QYN8 whole entry): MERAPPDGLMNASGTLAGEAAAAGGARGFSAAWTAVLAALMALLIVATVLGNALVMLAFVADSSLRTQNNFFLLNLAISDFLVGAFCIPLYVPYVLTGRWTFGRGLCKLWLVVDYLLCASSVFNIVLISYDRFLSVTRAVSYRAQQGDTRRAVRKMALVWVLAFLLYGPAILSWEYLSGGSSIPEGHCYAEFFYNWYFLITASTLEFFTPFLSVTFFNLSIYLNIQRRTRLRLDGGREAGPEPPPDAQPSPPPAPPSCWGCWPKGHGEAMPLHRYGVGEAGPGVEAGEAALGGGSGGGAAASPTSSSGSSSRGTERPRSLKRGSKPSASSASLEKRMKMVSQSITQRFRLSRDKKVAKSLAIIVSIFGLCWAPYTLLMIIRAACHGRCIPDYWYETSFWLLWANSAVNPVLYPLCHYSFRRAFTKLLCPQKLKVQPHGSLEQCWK

[21] = biological target: Voltage-gated inwardly rectifying potassium channel KCNH2 (Homo sapiens, UniProt Q12809); assay: Inhibition of human ERG by patch-clamp assay
Chain of Voltage-gated inwardly rectifying potassium channel KCNH2 (Q12809 whole entry): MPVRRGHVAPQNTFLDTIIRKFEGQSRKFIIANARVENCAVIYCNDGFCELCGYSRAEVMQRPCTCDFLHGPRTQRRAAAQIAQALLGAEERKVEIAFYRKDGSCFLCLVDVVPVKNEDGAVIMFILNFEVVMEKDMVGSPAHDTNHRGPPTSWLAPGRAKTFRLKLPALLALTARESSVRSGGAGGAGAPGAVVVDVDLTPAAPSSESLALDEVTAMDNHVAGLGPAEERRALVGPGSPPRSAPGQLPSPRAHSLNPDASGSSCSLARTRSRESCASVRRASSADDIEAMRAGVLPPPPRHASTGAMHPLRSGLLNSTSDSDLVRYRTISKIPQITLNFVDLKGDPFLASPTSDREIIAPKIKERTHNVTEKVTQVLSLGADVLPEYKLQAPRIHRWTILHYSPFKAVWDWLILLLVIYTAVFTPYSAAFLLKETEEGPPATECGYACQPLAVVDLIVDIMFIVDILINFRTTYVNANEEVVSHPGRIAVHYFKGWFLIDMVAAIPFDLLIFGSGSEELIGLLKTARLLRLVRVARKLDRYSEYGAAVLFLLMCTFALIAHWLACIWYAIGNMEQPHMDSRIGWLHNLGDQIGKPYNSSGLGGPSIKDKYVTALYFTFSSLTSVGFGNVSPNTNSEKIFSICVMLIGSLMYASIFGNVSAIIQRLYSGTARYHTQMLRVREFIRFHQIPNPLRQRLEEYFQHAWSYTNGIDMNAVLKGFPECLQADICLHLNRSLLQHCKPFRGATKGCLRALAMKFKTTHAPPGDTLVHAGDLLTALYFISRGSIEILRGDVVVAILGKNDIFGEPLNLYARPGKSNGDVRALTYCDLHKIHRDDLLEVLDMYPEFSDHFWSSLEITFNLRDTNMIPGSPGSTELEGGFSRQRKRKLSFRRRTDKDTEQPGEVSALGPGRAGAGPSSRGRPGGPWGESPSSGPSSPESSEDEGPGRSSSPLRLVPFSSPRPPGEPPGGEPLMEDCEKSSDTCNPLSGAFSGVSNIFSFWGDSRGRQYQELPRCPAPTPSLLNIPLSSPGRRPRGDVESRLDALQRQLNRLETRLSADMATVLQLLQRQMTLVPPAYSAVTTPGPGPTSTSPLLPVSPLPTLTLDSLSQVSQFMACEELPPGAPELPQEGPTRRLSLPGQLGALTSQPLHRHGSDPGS

[22] = Plasma protein binding in rat; assay type: ADME, cell-free; details: read-out: PPB (converted)
[23] = Clearance in mouse at 3 mg/kg, po by LC-MS/MS analysis; assay type: ADME, organism-based; parameters: dose 3 mg/kg, route oral; details: in vivo
[24] = Cmax in Sprague-Dawley rat at 3 mg/kg, po by LC-MS/MS analysis; assay type: ADME, organism-based; parameters: dose 3 mg/kg, route oral; details: in vivo
In short: as §4

Cytochrome P450 2D6 = Cytochrome P450 2D6 (Homo sapiens, UniProt P10635); assay: Inhibition of CYP2D6; assay type: ADME
Chain of Cytochrome P450 2D6 (P10635 whole entry): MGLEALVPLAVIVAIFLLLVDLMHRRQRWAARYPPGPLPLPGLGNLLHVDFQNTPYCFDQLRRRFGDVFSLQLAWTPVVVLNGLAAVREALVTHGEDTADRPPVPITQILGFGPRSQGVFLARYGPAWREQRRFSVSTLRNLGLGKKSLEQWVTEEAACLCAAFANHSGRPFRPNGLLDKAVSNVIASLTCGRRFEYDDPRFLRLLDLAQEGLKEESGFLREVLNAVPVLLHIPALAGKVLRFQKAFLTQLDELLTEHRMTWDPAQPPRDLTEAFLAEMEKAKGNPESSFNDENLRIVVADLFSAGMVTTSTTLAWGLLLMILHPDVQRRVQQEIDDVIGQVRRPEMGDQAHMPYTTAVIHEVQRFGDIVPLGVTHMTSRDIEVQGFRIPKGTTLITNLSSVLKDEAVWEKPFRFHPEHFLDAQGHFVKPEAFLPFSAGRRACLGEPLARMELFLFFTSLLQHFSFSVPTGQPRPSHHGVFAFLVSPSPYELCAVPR
In short: as §1

Histamine H3 receptor [25] = biological target: T1, Histamine H3 receptor; assay: Binding affinity to human cloned histamine H3 receptor
[26] = Cmax in Sprague-Dawley rat plasma at 3 mg/kg, po and iv by LC-MS/MS analysis; assay type: ADME, organism-based; parameters: dose 3 mg/kg, route oral
In short: as §4

[27] = Cmax in dog at 3 mg/kg, po by LC-MS/MS analysis; assay type: ADME, organism-based, Canis lupus familiaris; parameters: dose 3 mg/kg, route oral; details: in vivo
[28] = Plasma protein binding in human; assay type: ADME, cell-free; details: read-out: PPB (converted)
Mus musculus [29] = assay: Volume of distribution at steady state in mouse at 3 mg/kg, po by LC-MS/MS analysis; assay type: ADME, organism-based; parameters: dose 3 mg/kg, route oral; details: in vivo
[30] = Ratio of drug level in brain to plasma in Sprague-Dawley rat at 3 mg/kg, po and iv after 0.75 to 3 hrs by LC-MS/MS analysis; assay type: ADME, organism-based; parameters: dose 3 mg/kg, route oral; details: read-out: BPR
In short: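 Brain (µg/mg) and plasma (µg/mL) levels were measured after oral dosing, with three rats per time point. The b/p ratio was the mean of the nine individual ratios.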

Rattus norvegicus [31] = assay: Volume of distribution at steady state in Sprague-Dawley rat at 3 mg/kg, po by LC-MS/MS analysis; assay type: ADME, organism-based; parameters: dose 3 mg/kg, route oral; details: in vivo
[32] = Cmax in monkey at 3 mg/kg, po by LC-MS/MS analysis; assay type: ADME, organism-based, Macaca mulatta; parameters: dose 3 mg/kg, route oral; details: rhesus monkey, in vivo
[33] = Oral bioavailability in dog at 3 mg/kg by LC-MS/MS analysis; assay type: ADME, organism-based, Canis lupus familiaris; details: in vivo
[34] = Clearance in monkey at 3 mg/kg, po by LC-MS/MS analysis; assay type: ADME, organism-based, Macaca mulatta; parameters: dose 3 mg/kg, route oral; details: rhesus monkey, in vivo
[35] = Tmax in mouse at 3 mg/kg, po by LC-MS/MS analysis; assay type: ADME, organism-based; parameters: dose 3 mg/kg, route oral; details: in vivo
Canis familiaris [36] = assay: Volume of distribution at steady state in dog at 3 mg/kg, po by LC-MS/MS analysis; assay type: ADME, organism-based, Canis lupus familiaris; parameters: dose 3 mg/kg, route oral; details: in vivo
Rhesus monkey [37] = assay: Hepatic blood flow in monkey at 3 mg/kg, po by LC-MS/MS analysis; assay type: ADME, organism-based, Macaca mulatta, Liver; parameters: dose 3 mg/kg, route oral; details: in vivo
Salmonella typhimurium = assay: Mutagenic activity in Salmonella Typhimurium by micro-Ames assay; assay type: toxicity, organism-based; details: salmonella enterica subsp. enterica serovar typhimurium
Canis familiaris [38] = assay: Hepatic blood flow in dog at 3 mg/kg, po by LC-MS/MS analysis; assay type: ADME, organism-based, Canis lupus familiaris, Liver; parameters: dose 3 mg/kg, route oral; details: in vivo
[39] = Cmax in mouse at 3 mg/kg, po by LC-MS/MS analysis; assay type: ADME, organism-based; parameters: dose 3 mg/kg, route oral; details: in vivo
[40] = Half life in Sprague-Dawley rat at 3 mg/kg, po by LC-MS/MS analysis; assay type: ADME, organism-based; parameters: dose 3 mg/kg, route oral; details: in vivo
Cytochrome P450 2C19 = Cytochrome P450 2C19 (Homo sapiens, UniProt P33261); assay: Inhibition of CYP2C19; assay type: ADME
Chain of Cytochrome P450 2C19 (P33261 whole entry): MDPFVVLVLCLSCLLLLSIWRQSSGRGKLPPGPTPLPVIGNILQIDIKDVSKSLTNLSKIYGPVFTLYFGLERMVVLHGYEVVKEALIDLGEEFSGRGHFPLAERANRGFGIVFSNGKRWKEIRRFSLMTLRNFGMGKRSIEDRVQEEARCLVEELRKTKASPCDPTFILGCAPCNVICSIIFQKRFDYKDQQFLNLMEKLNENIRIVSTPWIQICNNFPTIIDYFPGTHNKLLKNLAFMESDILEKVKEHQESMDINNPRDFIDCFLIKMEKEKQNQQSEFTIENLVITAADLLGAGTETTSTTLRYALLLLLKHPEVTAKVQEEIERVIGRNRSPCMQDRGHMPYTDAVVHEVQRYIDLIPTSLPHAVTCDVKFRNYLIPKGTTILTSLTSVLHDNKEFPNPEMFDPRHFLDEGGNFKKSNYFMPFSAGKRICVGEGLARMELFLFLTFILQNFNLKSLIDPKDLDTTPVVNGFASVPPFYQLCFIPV
In short: as §1

[41] = Oral bioavailability in monkey at 3 mg/kg by LC-MS/MS analysis; assay type: ADME, organism-based, Macaca mulatta; details: rhesus monkey, in vivo
hERG (KCNH2) = hERG (KCNH2) (Homo sapiens, UniProt Q12809); assay: Inhibition of human ERG at 3 uM by patch-clamp assay
Rhesus monkey [42] = assay: Volume of distribution at steady state in monkey at 3 mg/kg, po by LC-MS/MS analysis; assay type: ADME, organism-based, Macaca mulatta; parameters: dose 3 mg/kg, route oral; details: in vivo
Rattus norvegicus [43] = assay: Inhibition of RAMH-induced dipsogenia in po dosed Sprague-Dawley rat administered 30 mins prior to RAMH challenge measured up to 20 mins; assay type: functional; details: read-out: MED
In short: as §2

- IC50 (Cytochrome P450 2C9): > 40 µM
- IC50 (Histamine H3 receptor [2]): 0.0007 µM
- bioavailability [3]: 35.4%
- concentration at 1 h [5]: 17 ng/g
- half-life [6]: 6.9 h
- Tmax [7]: 0.8 h
- QH (Rattus norvegicus [8]): 106%
- Vdss (Rattus norvegicus [9]): 7.5 L/kg
- Tmax [10]: 2.3 h
- IC50 (Cytochrome P450 3A4): > 40 µM
- CL/F [11]: 13.7 mL/min/kg
- half-life [12]: 5 h
- CL/F [13]: 74.3 mL/min/kg
- IC50 (Cytochrome P450 1A2): > 40 µM
- bioavailability [14]: 27.3%
- half-life [15]: 1.5 h
- QH (Mus musculus [17]): 78%
- half-life [18]: 1.9 h
- Tmax [19]: 0.5 h
- Ki (Histamine H3 receptor [20]): 0.0007 µM
- fraction unbound [22]: 0.26
- CL/F [23]: 72.7 mL/min/kg
- Cmax [24]: 100 ng/mL
- IC50 (Cytochrome P450 2D6): > 40 µM
- Ki (Histamine H3 receptor [25]): 0.0042 µM
- Cmax [26]: 104 ng/mL
- Cmax [27]: 600 ng/mL
- fraction unbound [28]: 0.26
- Vdss (Mus musculus [29]): 2.54 L/kg
- Kp [30]: 3.3
- Vdss (Rattus norvegicus [31]): 7.54 L/kg
- Cmax [32]: 550 ng/mL
- bioavailability [33]: 100%
- CL/F [34]: 6.17 mL/min/kg
- Tmax [35]: 1 h
- Vdss (Canis familiaris [36]): 2.89 L/kg
- QH (Rhesus monkey [37]): 14%
- QH (Canis familiaris [38]): 43%
- Cmax [39]: 80 ng/mL
- half-life [40]: 1.9 h
- IC50 (Cytochrome P450 2C19): > 40 µM
- bioavailability [41]: 67.5%
- Vdss (Rhesus monkey [42]): 2.16 L/kg
Structure (SMILES): COCCCS(=O)(=O)c1ccc(-c2ccc(CCN3CCC[C@H]3C)cc2)cc1
- Activity (Canis lupus familiaris [1]): Toxic
- inhibition in vivo at 0.6 mg/kg (Rattus norvegicus [4]): < 20%
- Activity (Canis lupus familiaris [16]): Non-toxic
- IC50 [21]: 11 µM
- Activity (Salmonella typhimurium): Non-toxic
- inhibition at 3 µM (hERG (KCNH2)): 14%
- minimal effective dose (Rattus norvegicus [43]): 0.3 mg/kg
